Measured values published in ChEMBL document CHEMBL1255404, “Spread of OXA-48-encoding plasmid in Turkey and beyond” (2010).
In brackets after ≈: the same amount, converted by molar mass.

Key:
Assay type in all cases: functional
Klebsiella pneumoniae [1] = assay: Antimicrobial activity against Klebsiella pneumoniae isolate Kp11978 expressing beta-lactamase OXA-48, SHV-2a and TEM-1 by Etest method in presence of beta-lactamase inhibitor clavulanic acid
In short: (§1)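 MICs of β-lactams read from Etest strips. The test organisms are carbapenem-resistant, OXA-48-positive clinical Enterobacteriaceae isolates recovered from Turkey, Lebanon, Egypt, France and Belgium.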

Escherichia coli [2] = assay: Antimicrobial activity against Escherichia coli isolate J53 harboring p3A containing beta-lactamase OXA-48 located within transposon Tn1999 by Etest method in presence of beta-lactamase inhibitor clavulanic acid
In short: (§2)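 β-Lactam MICs read with Etest strips. Strains are E. coli J53 recipient and J53 transconjugants carrying OXA-48-positive plasmids recovered from clinical enterobacterial isolates.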

Escherichia coli [3] = assay: Antimicrobial activity against Escherichia coli isolate J53 harboring p7A containing beta-lactamase OXA-48 located within transposon Tn1999 by Etest method in presence of beta-lactamase inhibitor clavulanic acid; in short: as §2
Klebsiella pneumoniae [4] = assay: Antimicrobial activity against Klebsiella pneumoniae isolate KpBEL expressing beta-lactamase OXA-48 by Etest method in presence of beta-lactamase inhibitor clavulanic acid; in short: as §1
Klebsiella pneumoniae [5] = assay: Antimicrobial activity against Klebsiella pneumoniae isolate KpI-2 expressing beta-lactamase OXA-48 and CTX-M-15 by Etest method in presence of beta-lactamase inhibitor clavulanic acid; in short: as §1
Escherichia coli [6] = assay: Antimicrobial activity against Escherichia coli isolate TOP10 harboring pBIC containing beta-lactamase OXA-48 located within transposon Tn1999.2 by Etest method
In short: (§3)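 β-Lactam MICs read with Etest strips. Strains are E. coli TOP10 host and TOP10 transformants made with plasmid DNA extract when conjugation failed. Transformants were selected on LB agar with ticarcillin 50 μg/ml.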

Enterobacter cloacae [7] = assay: Antimicrobial activity against Enterobacter cloacae isolate 2 expressing beta-lactamase OXA-48 and SHV-5 by Etest method in presence of beta-lactamase inhibitor clavulanic acid; in short: as §1
Escherichia coli [8] = assay: Antimicrobial activity against Escherichia coli isolate J53 harboring pBb containing beta-lactamase OXA-48 located within transposon Tn1999.2 by Etest method; in short: as §2
Enterobacter cloacae [9] = assay: Antimicrobial activity against Enterobacter cloacae isolate 1 expressing beta-lactamase OXA-48 and SHV-5 by Etest method
Escherichia coli [10] = assay: Antimicrobial activity against Escherichia coli isolate J53 harboring pEnc2 containing beta-lactamase OXA-48 located within transposon Tn1999 by Etest method in presence of beta-lactamase inhibitor clavulanic acid; in short: as §2
Escherichia coli [11] = assay: Antimicrobial activity against Escherichia coli isolate TOP10 harboring pPR containing beta-lactamase and TEM-101 by Etest method in presence of beta-lactamase inhibitor clavulanic acid; in short: as §3
Klebsiella pneumoniae [12] = assay: Antimicrobial activity against Klebsiella pneumoniae isolate KpBEL expressing beta-lactamase OXA-48 by Etest method; in short: as §1
Escherichia coli [13] = assay: Antimicrobial activity against Escherichia coli isolate TOP10 by Etest method in presence of beta-lactamase inhibitor clavulanic acid; in short: as §3
Escherichia coli [14] = assay: Antimicrobial activity against Escherichia coli isolate TOP10 by Etest method; in short: as §3
Citrobacter freundii [15] = assay: Antimicrobial activity against Citrobacter freundii isolate expressing beta-lactamase OXA-48 by Etest method in presence of beta-lactamase inhibitor clavulanic acid; in short: as §1
Klebsiella pneumoniae [16] = assay: Antimicrobial activity against Klebsiella pneumoniae isolate KpB expressing OXA-48 and CTX-M-15 by Etest method in presence of beta-lactamase inhibitor clavulanic acid; in short: as §1
Escherichia coli [17] = assay: Antimicrobial activity against Escherichia coli isolate J53 harboring pI-2 containing beta-lactamase OXA-48 located within transposon Tn1999.2 by Etest method in presence of beta-lactamase inhibitor clavulanic acid; in short: as §2
Escherichia coli [18] = assay: Antimicrobial activity against Escherichia coli isolate J53 by Etest method; in short: as §2
Escherichia coli [19] = assay: Antimicrobial activity against Escherichia coli isolate J53 harboring pL containing beta-lactamase OXA-48 located within transposon Tn1999.2 by Etest method; in short: as §2
Klebsiella pneumoniae [20] = assay: Antimicrobial activity against Klebsiella pneumoniae isolate KpI-1 expressing beta-lactamase OXA-48 and CTX-M-15 by Etest method in presence of beta-lactamase inhibitor clavulanic acid; in short: as §1
Klebsiella pneumoniae [21] = assay: Antimicrobial activity against Klebsiella pneumoniae isolate KpE expressing beta-lactamase OXA-48 and CTX-M-15 by Etest method
Escherichia coli [22] = assay: Antimicrobial activity against Escherichia coli isolate J53 harboring pEnc1 containing beta-lactamase OXA-48 located within transposon Tn1999 by Etest method; in short: as §2
Klebsiella pneumoniae [23] = assay: Antimicrobial activity against Klebsiella pneumoniae isolate KpB expressing OXA-48 and CTX-M-15 by Etest method
Escherichia coli [24] = assay: Antimicrobial activity against Escherichia coli isolate J53 harboring p5A containing beta-lactamase OXA-48 located within transposon Tn1999 by Etest method in presence of beta-lactamase inhibitor clavulanic acid; in short: as §2
Escherichia coli [25] = assay: Antimicrobial activity against Escherichia coli isolate J53 harboring pI-1 containing beta-lactamase OXA-48 located within transposon Tn1999.2 by Etest method; in short: as §2
Citrobacter freundii [26] = assay: Antimicrobial activity against Citrobacter freundii isolate expressing beta-lactamase OXA-48 by Etest method
Klebsiella pneumoniae [27] = assay: Antimicrobial activity against Klebsiella pneumoniae isolate KpBIC expressing beta-lactamase OXA-48 by Etest method in presence of beta-lactamase inhibitor clavulanic acid; in short: as §1
Providencia rettgeri [28] = assay: Antimicrobial activity against Providencia rettgeri isolate expressing beta-lactamase OXA-48 and TEM-101 by Etest method
Escherichia coli [29] = assay: Antimicrobial activity against Escherichia coli isolate J53 harboring pA-1 containing beta-lactamase OXA-48 located within transposon Tn1999 by Etest method; in short: as §2
Escherichia coli [30] = assay: Antimicrobial activity against Escherichia coli isolate J53 harboring pBEL containing beta-lactamase OXA-48 located within transposon Tn1999.2 by Etest method; in short: as §2
Klebsiella pneumoniae [31] = assay: Antimicrobial activity against Klebsiella pneumoniae isolate Kp6A expressing beta-lactamase OXA-48 and TEM-150 by Etest method in presence of beta-lactamase inhibitor clavulanic acid; in short: as §1
Klebsiella pneumoniae [32] = assay: Antimicrobial activity against Klebsiella pneumoniae isolate Kp5A expressing beta-lactamase OXA-48 and SHV-5 by Etest method
Escherichia coli [33] = assay: Antimicrobial activity against Escherichia coli isolate J53 by Etest method in presence of beta-lactamase inhibitor clavulanic acid
Providencia rettgeri [34] = assay: Antimicrobial activity against Providencia rettgeri isolate expressing beta-lactamase OXA-48 and TEM-101 by Etest method in presence of beta-lactamase inhibitor clavulanic acid; in short: as §1
Escherichia coli [35] = assay: Antimicrobial activity against Escherichia coli isolate J53 harboring pBb containing beta-lactamase OXA-48 located within transposon Tn1999.2 by Etest method in presence of beta-lactamase inhibitor clavulanic acid; in short: as §2
Escherichia coli [36] = assay: Antimicrobial activity against Escherichia coli isolate J53 harboring pCF containing beta-lactamase OXA-48 located within transposon Tn1999 by Etest method in presence of beta-lactamase inhibitor clavulanic acid; in short: as §2
Escherichia coli [37] = assay: Antimicrobial activity against Escherichia coli isolate J53 harboring pE containing beta-lactamase OXA-48 located within transposon Tn1999.2 by Etest method; in short: as §2
Escherichia coli [38] = assay: Antimicrobial activity against Escherichia coli isolate J53 harboring pE containing beta-lactamase OXA-48 located within transposon Tn1999.2 by Etest method in presence of beta-lactamase inhibitor clavulanic acid; in short: as §2
Klebsiella pneumoniae [39] = assay: Antimicrobial activity against Klebsiella pneumoniae isolate Kp3A expressing beta-lactamase OXA-48 by Etest method; in short: as §1
Escherichia coli [40] = assay: Antimicrobial activity against Escherichia coli isolate J53 harboring p7A containing beta-lactamase OXA-48 located within transposon Tn1999 by Etest method; in short: as §2

CC1(C)S[C@@H]2[C@H](NC(=O)[C@H](N)c3ccc(O)cc3)C(=O)N2[C@H]1C(=O)O [AMOXICILLIN]
MIC (Klebsiella pneumoniae [1]): > 512 µg/mL
MIC (Escherichia coli [2]): > 512 µg/mL
MIC (Escherichia coli [3]): > 512 µg/mL
MIC (Klebsiella pneumoniae [4]): > 256 µg/mL
MIC (Klebsiella pneumoniae [5]): > 512 µg/mL
MIC (Escherichia coli [6]): > 512 µg/mL
MIC (Enterobacter cloacae [7]): > 512 µg/mL
MIC (Escherichia coli [8]): > 512 µg/mL
MIC (Enterobacter cloacae [9]): > 512 µg/mL
MIC (Escherichia coli [10]): > 512 µg/mL
MIC (Escherichia coli [11]): > 256 µg/mL
MIC (Klebsiella pneumoniae [12]): > 256 µg/mL
MIC (Escherichia coli [13]): 4 µg/mL
MIC (Escherichia coli [14]): 4 µg/mL (≈ 10.9 µM)
MIC (Citrobacter freundii [15]): > 512 µg/mL
MIC (Klebsiella pneumoniae [16]): > 512 µg/mL
MIC (Escherichia coli [17]): > 512 µg/mL
MIC (Escherichia coli [18]): 4 µg/mL (≈ 10.9 µM)
MIC (Escherichia coli [19]): > 256 µg/mL
MIC (Klebsiella pneumoniae [20]): > 512 µg/mL
MIC (Klebsiella pneumoniae [21]): > 512 µg/mL
MIC (Escherichia coli [22]): > 512 µg/mL
MIC (Klebsiella pneumoniae [23]): > 512 µg/mL
MIC (Escherichia coli [24]): > 512 µg/mL
MIC (Escherichia coli [25]): > 512 µg/mL
MIC (Citrobacter freundii [26]): > 512 µg/mL
MIC (Klebsiella pneumoniae [27]): > 512 µg/mL
MIC (Providencia rettgeri [28]): > 256 µg/mL
MIC (Escherichia coli [29]): > 512 µg/mL
MIC (Escherichia coli [30]): > 256 µg/mL
MIC (Klebsiella pneumoniae [31]): > 512 µg/mL
MIC (Klebsiella pneumoniae [32]): > 512 µg/mL
MIC (Escherichia coli [33]): 4 µg/mL
MIC (Providencia rettgeri [34]): > 256 µg/mL
MIC (Escherichia coli [35]): > 512 µg/mL
MIC (Escherichia coli [36]): > 512 µg/mL
MIC (Escherichia coli [37]): > 512 µg/mL
MIC (Escherichia coli [38]): > 512 µg/mL
MIC (Klebsiella pneumoniae [39]): > 512 µg/mL
MIC (Escherichia coli [40]): > 512 µg/mL

CC1(C)S[C@@H]2[C@H](NC(=O)[C@H](C(=O)O)c3ccsc3)C(=O)N2[C@H]1C(=O)O [TICARCILLIN]
MIC (Klebsiella pneumoniae [1]): > 512 µg/mL
MIC (Escherichia coli [2]): > 512 µg/mL
MIC (Escherichia coli [3]): > 512 µg/mL
MIC (Klebsiella pneumoniae [4]): > 256 µg/mL
MIC (Klebsiella pneumoniae [5]): > 512 µg/mL
MIC (Escherichia coli [6]): > 512 µg/mL
MIC (Enterobacter cloacae [7]): > 512 µg/mL
MIC (Escherichia coli [8]): > 512 µg/mL
MIC (Enterobacter cloacae [9]): > 512 µg/mL
MIC (Escherichia coli [10]): > 512 µg/mL
MIC (Escherichia coli [11]): > 256 µg/mL
MIC (Klebsiella pneumoniae [12]): > 256 µg/mL
MIC (Escherichia coli [13]): 4 µg/mL
MIC (Escherichia coli [14]): 4 µg/mL (≈ 10.4 µM)
MIC (Citrobacter freundii [15]): > 512 µg/mL
MIC (Klebsiella pneumoniae [16]): > 512 µg/mL
MIC (Escherichia coli [17]): > 512 µg/mL
MIC (Escherichia coli [18]): 2 µg/mL (≈ 5.2 µM)
MIC (Escherichia coli [19]): > 256 µg/mL
MIC (Klebsiella pneumoniae [20]): > 512 µg/mL
MIC (Klebsiella pneumoniae [21]): > 512 µg/mL
MIC (Escherichia coli [22]): > 512 µg/mL
MIC (Klebsiella pneumoniae [23]): > 512 µg/mL
MIC (Escherichia coli [24]): > 512 µg/mL
MIC (Escherichia coli [25]): > 512 µg/mL
MIC (Citrobacter freundii [26]): > 512 µg/mL
MIC (Klebsiella pneumoniae [27]): > 512 µg/mL
MIC (Providencia rettgeri [28]): > 256 µg/mL
MIC (Escherichia coli [29]): > 512 µg/mL
MIC (Escherichia coli [30]): > 256 µg/mL
MIC (Klebsiella pneumoniae [31]): > 512 µg/mL
MIC (Klebsiella pneumoniae [32]): > 512 µg/mL
MIC (Escherichia coli [33]): 2 µg/mL
MIC (Providencia rettgeri [34]): > 256 µg/mL
MIC (Escherichia coli [35]): > 512 µg/mL
MIC (Escherichia coli [36]): > 512 µg/mL
MIC (Escherichia coli [37]): > 512 µg/mL
MIC (Escherichia coli [38]): > 512 µg/mL
MIC (Klebsiella pneumoniae [39]): > 512 µg/mL
MIC (Escherichia coli [40]): > 512 µg/mL
